This is a sample that favours compounds with a hit; in the whole collection about 5.7% have one here.
Beta cell apopt – beta cell apoptosis inhibition. INS-1E cytokine-induced death, ATP luminescence, 48 h; percent of positive-control rescue, neutral wells zero. protection from apoptosis, % (no concentration beside the values). 0.8% of 300,000 active. AID 435005;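 active = Every replicate reaches about 75%, or at least half do and their mean reaches it too, limit read from the data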;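 also: 0% = cytokine-treated negative control wells and 100% = positive control rescue; higher means more ATP so stronger rescue from cytokine killing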
Calb FLC – C. albicans growth modulation with fluconazole; C. albicans CaCi-2 (fluconazole-resistant clinical isolate) + fluconazole, Alamar Blue growth, 48 h; growth inhibition, % (no concentration beside the values); 0.57% of 300,000 active; AID 1979;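 active = growth inhibition above about 58% in most replicates, limit read from the data, passing the limit was not always enough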;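 also: all wells also contain fluconazole at 8 µg/ml as a sub-toxic cotreatment; 0% = median of DMSO wells and 100% = median of geldanamycin control wells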
T cruzi inh – T. cruzi replication inhibition. 1.4% of 300,000 active. T. cruzi beta-gal in NIH3T3, luminescence, 90 h. inhibition, % (no concentration beside the values);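 active = mean inhibition across valid replicates above about 55%, limit read from the data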;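 also: signal also drops with host cell toxicity which is not excluded here; 0% = plate median of DMSO wells and 100% = zero luminescence signal; higher percent means less beta-gal luminescence so fewer parasites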
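Assay system: NIH/3T3 fibroblasts plus reporter T. cruzi. Amount: NIH/3T3 cells, 5,000 per well. Buffer or medium: DMEM, 2% fetal bovine serum. Doses: compound pinned at 50 nL/well, DMSO. Schedule: ≥90 h infection period, 3 h prior cell attachment. Signal: luminescent β-galactosidase signal after 60 min lysis. Read-out: parasite load inhibition, %.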
CSC inhib – cancer stem cell inhibition. cancer stem cell-like cells viability, luminescence. inhibition, % at 7.5 µM. 1.1% of 300,000 active. AID 2717; in the data active = inhibition above about 75%; tested in HMLE shEcad cells
SKKanGAS inh – SKKanGAS growth inhibition; S. pyogenes SKKanGAS, kanamycin growth, BacTiter-Glo, 6 h; inhibition, % at 7.5 µM; 1.3% of 300,000 active; AID 1662;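 active = mean replicate score, as percent of positive control median, at least 50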;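 also: strain carries kanamycin resistance gene driven by streptokinase promoter and grows in 40 µg/ml kanamycin; loss of luminescence reflects streptokinase promoter inhibition or plain growth inhibition; 0% = median of DMSO wells and 100% = positive control at its reference dose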
Mdm2 MdmX PPI – disrupts the human Mdm2-MdmX interaction; AID 485346; 3% of 330,000 active; inhibition, % at 8 µM; O15151+Q00987; SaOS-2 split-luciferase Mdm2/MdmX complementation, luminescence;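 active = inhibition of at least 50% at 8 µM in the primary screen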
Target sequence (O15151 whole entry, looked up): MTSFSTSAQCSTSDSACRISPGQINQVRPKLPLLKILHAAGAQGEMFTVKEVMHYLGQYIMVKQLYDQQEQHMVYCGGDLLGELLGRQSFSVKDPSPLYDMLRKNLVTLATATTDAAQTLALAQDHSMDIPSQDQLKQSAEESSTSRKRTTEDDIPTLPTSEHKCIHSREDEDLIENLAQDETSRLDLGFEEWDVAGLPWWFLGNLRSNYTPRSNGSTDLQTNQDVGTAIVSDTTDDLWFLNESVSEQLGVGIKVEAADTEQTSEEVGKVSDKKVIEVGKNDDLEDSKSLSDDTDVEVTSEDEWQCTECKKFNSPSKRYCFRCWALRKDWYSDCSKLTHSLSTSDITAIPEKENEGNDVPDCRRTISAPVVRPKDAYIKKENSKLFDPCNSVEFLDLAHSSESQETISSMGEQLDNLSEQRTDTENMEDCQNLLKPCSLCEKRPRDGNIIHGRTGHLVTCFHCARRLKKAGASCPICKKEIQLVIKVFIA
Target sequence (Q00987 whole entry, looked up): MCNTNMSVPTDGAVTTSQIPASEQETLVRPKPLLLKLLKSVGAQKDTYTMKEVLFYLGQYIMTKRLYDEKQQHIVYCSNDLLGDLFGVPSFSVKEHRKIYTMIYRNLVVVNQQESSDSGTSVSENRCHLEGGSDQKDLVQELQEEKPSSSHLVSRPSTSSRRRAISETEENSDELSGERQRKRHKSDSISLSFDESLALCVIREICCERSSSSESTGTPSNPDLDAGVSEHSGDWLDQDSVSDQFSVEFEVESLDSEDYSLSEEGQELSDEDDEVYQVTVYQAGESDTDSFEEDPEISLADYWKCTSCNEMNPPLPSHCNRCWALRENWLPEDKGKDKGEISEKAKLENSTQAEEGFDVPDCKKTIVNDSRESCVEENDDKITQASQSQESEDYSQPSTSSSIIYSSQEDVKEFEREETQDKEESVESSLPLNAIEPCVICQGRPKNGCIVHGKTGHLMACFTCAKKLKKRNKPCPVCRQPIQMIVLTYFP
An asterisk follows results filed as active; ? = inconclusive; nt = not tested or not shown.

SMILES	Beta cell apopt	Calb FLC	T cruzi inh	CSC inhib	SKKanGAS inh	Mdm2 MdmX PPI
COc1cc(S(=O)(=O)Nc2ccc(Br)cc2)ccc1N	-6.7	-3.8	3.4	4.1	-3.8	18.1
Cc1c(NC(=O)C(C)OC(=O)c2ccc([N+](=O)[O-])s2)c(=O)n(-c2ccccc2)n1C (configuration not stated)	0.4	10.6	85.9*	11.0	-9.4	-12.2
Cc1c(C(O)CN2CCN(Cc3ccc4c(c3)OCO4)CC2)c2ccccc2n1C (configuration not stated)	0.0	-12.8	66.5*	5.2	-8.5	23.9
O=C(Nc1ccc2c(c1)CCC2)c1cc(S(=O)(=O)Nc2ccc(F)cc2)c(Cl)cc1Cl	6.0	6.7	18.5	109.3*	102.7*	44.7
O=C(CCNC(=O)c1ccc([N+](=O)[O-])cc1)NNC(=O)c1ccccc1F	0.8	nt	nt	nt	nt	-8.8
O=C(c1ccccc1Cl)N1CCN(C(=O)C2CCCO2)CC1 (configuration not stated)	nt	nt	nt	nt	nt	1.0
C=CCNCCOCCOc1ccc(C)cc1Br	-3.8	4.1	56.1*	4.1	-1.3	-1.7
O=C1CC2(CCN(C(=O)COc3ccc(Cl)cc3)CC2)Oc2ccccc21	nt	22.6	6.6	23.3	-14.4	13.3
C/C(=N\Nc1cccc(C(=O)O)c1)c1ccc(Cl)s1	0.7	78.0*	-2.0	-10.0	-6.7	-8.3
CCn1c(O)c(N=NC(=O)c2cccs2)c2ccccc21	12.7	54.2*	23.5	-19.7	7.4	1.0
COc1ccc(-c2sc3cc4c(cc3c2C#CC2(O)CCCCC2)OCO4)cc1	-9.4	nt	nt	112.0*	nt	5.6
COc1cc2nc(N(C)C)nc(N)c2cc1OC	21.7	-1.2	62.8*	-12.6	5.5	35.0
CCCCCCCN1C(Nc2ccccc2)=NC[C@@H]1Cc1ccccc1	25.4	83.7*	?	29.9	0.1	45.0
Nn1c(SCC(=O)Nc2ccccc2F)nnc1-c1cccs1	-6.5	0.8	1.7	-1.0	-6.0	12.3
Cc1cc(=O)n2[nH]c(Nc3cccc(Cl)c3)nc2n1	2.4	-3.0	-28.5	-3.4	4.5	-26.4
O=C(N/N=C/c1ccccc1Br)c1cccc(S(=O)(=O)N2CCOCC2)c1	-7.5	nt	nt	nt	nt	15.4
CC(C)(C)c1cc(CSC(=S)NC2CCS(=O)(=O)C2)c(Br)c(C(C)(C)C)c1 (configuration not stated)	-39.7	-1.9	0.5	97.4*	95.9*	17.8
CCC1=NN(C(=O)c2ccc(Cl)cc2)C(O)(c2ccc(C)cc2)C1 (configuration not stated)	4.9	-0.2	4.1	98.9*	-1.6	32.0
O=C(NCc1cccnc1)C1CCN(S(=O)(=O)c2cc(Cl)ccc2Cl)CC1	-5.4	-11.9	-4.3	-6.8	-4.2	37.5
C#CC[N+](C)(C)CCCCCCCC	-0.4	-34.7	-12.4	9.8	-6.3	22.5
CCOC(=O)C1(Cc2cccc(OC)c2)CCCN(Cc2cc(OC)c(O)c(OC)c2)C1 (configuration not stated)	-2.3	-13.6	-17.7	-13.5	3.2	26.2
C/C(=N\NC(=O)c1cc(C2CC2)nc2ccccc12)c1ccc(C)s1	-2.5	3.1	-8.2	-5.4	-3.8	24.2
O=C(Nc1nnc(C2CC2)s1)c1cc(-c2ccccc2)nn1-c1ccccc1	10.1	54.9	16.3	20.7	73.5*	25.6
CC(=O)Nc1ccc(NS(=O)(=O)c2cc(-c3n[nH]c(=O)c4ccccc34)ccc2C)cc1	-2.7	-0.9	3.8	10.2	26.8	13.9
O=C(CCN1CCOCC1)N1c2ccccc2Sc2ccc(Cl)cc21	-5.6	-9.1	-7.1	4.3	2.3	16.6

Screening data from PubChem BioAssay.
